An excerpt weighted towards active compounds, which were near 2.9% of everything screened.
PGC1a acetyl inh: lowers PGC1a acetylation signal in U2OS cells | 350,000 compounds, 0.17% hits | AlphaScreen anti-acetyl-lysine; with virally co-expressed GCN5 acetyltransferase | inhibition, % at 15.6 µM;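 active = every replicate shows inhibition of at least 40%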
PglD DTNB: PglD (C. jejuni) enzyme inhibition | purified PglD enzyme, DTNB colorimetric CoA detection | AID 602405 | 360,000 compounds, 0.098% hits | inhibition, % at 12.5 µM; in the data active = inhibition above about 16%, passing the limit was not always enough
Cneo AK release: causes C. neoformans cell lysis. lysis activity, % at 15 µM. 360,000 compounds, 0.2% hits. AID 651654. adenylate kinase release luminescence, 4 h; normalised: neutral wells 0, clomiphene wells 100;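 active = mean lysis activity across replicates of at least 80%, whatever share of replicates individually reach that level; inactive = mean lysis activity below 80%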
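Test system: log-phase Cryptococcus neoformans yeast cells. Input: 5 × 10^6 yeast cells/mL. Medium: fresh YPD growth medium. Doses: single dose. Incubation: static 4 h at 37 °C with compound, 1 h detection. Measured by: luminescent adenylate kinase detection reagent. Read-out: signal increase indicating cell lysis. Benchmarks: Clomiphene.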
FGF22 binding: shifts melting point of recombinant human FGF22; recombinant FGF22 thermal shift, SYPRO orange fluorescence; percent of sucrose octasulfate shift, DMSO zero; activity (Tm shift, normalised), % at 9.99 µM; 340,000 compounds, 1.5% hits; AID 651658;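 active = mean Tm shift, scaled 0 neutral to 100 positive control, at about 1.3% or above, every replicate too, limit read from the data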
Target sequence (Q9HCT0 whole entry, looked up): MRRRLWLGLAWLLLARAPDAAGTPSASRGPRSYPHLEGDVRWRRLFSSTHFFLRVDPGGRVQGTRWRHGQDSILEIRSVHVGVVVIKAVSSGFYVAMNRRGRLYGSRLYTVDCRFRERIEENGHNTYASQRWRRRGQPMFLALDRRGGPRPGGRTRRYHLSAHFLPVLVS
Vif inh: HIV Vif inhibition; HEK293T cells, Vif self-association by quenched fluorescence, imaging, 24 h; inhibition, % at 7.49 µM; 340,000 compounds, 0.35% hits; AID 602346; in the data active = inhibition above about 50%, passing the limit was not always enough
Ecoli rRNA inh: selective bacterial rRNA inhibition in E. coli; E. coli WT GFP vs humanized-ribosome RFP mutants, fluorescence, 24 h; active compounds read low; DMSO median 0, no signal -100; GFP signal change (wild-type ribosome), % (test concentration not listed); 350,000 compounds, 1.6% hits;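 active = significant combined selectivity score with lowered wild-type GFP, culture density cut under 30%, mutant RFP and density less affected; inactive = any of these conditions unmet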
Numbers stand for hits.

How did COCc1cn(CC[C@H]2CC[C@@H](NC(=O)Nc3ccc(Cl)cc3)[C@@H](CO)O2)nn1 do in these assays?
PGC1a acetyl inh: inactive; PglD DTNB: inactive; Cneo AK release: inactive; FGF22 binding: inactive; Ecoli rRNA inh: inactive

What do the screens show for `CC(=O)n1c2c(c3ccccc31)OC(N)=C(C#N)C2c1ccc(C(C)C)cc1` (configuration not stated)?
FGF22 binding: inactive; Vif inh: inactive; Ecoli rRNA inh: -15

What do the screens show for `O=C(N/N=C/c1cccs1)c1cc(-c2ccc3ccccc3c2)n[nH]1`?
PGC1a acetyl inh: inactive; Vif inh: inactive

How did CCn1c(O)c(N=Nc2ccc(Cl)c(C(=O)O)c2)c2ccccc21 do in these assays?
PGC1a acetyl inh: inactive; PglD DTNB: inactive; Cneo AK release: inactive; FGF22 binding: inactive; Vif inh: inactive; Ecoli rRNA inh: inactive

Results for Cc1noc(C)c1S(=O)(=O)N(C)C[C@@H]1OCCCC[C@@H](C)Oc2ccc(NC(=O)NC3CCCCC3)cc2C(=O)N([C@@H](C)CO)C[C@@H]1C ?
PGC1a acetyl inh: inactive; PglD DTNB: inactive; Cneo AK release: inactive; FGF22 binding: inactive; Ecoli rRNA inh: inactive

How did O=C(C[C@H]1CC[C@@H]2[C@H](COC[C@@H](O)CN2C(=O)Nc2ccc(F)cc2)O1)NCCc1ccccc1 do in these assays?
PGC1a acetyl inh: inactive; PglD DTNB: inactive; Cneo AK release: inactive; FGF22 binding: inactive; Ecoli rRNA inh: inactive

Results for Cc1ccccc1-c1ccc2c(c1)O[C@H](CN(C)C(=O)c1ccccn1)[C@H](C)CN([C@H](C)CO)S2(=O)=O ?
PGC1a acetyl inh: inactive; PglD DTNB: inactive; Cneo AK release: inactive; FGF22 binding: inactive; Ecoli rRNA inh: inactive

Results for O=C(Nc1ccc(Cl)cc1)N[C@@H]1CC[C@@H](CCNC(=O)c2ccccc2F)O[C@@H]1CO ?
PGC1a acetyl inh: inactive; PglD DTNB: inactive; Cneo AK release: inactive; FGF22 binding: inactive; Ecoli rRNA inh: inactive

Results for COc1ccc(CC(=O)N2CCc3ccccc3C2)cc1 ?
PGC1a acetyl inh: inactive; PglD DTNB: inactive; Cneo AK release: inactive; FGF22 binding: inactive; Vif inh: inactive; Ecoli rRNA inh: inactive

How did O=C(c1ccccc1)c1cnc[nH]1 do in these assays?
PGC1a acetyl inh: inactive; PglD DTNB: inactive; Cneo AK release: inactive; FGF22 binding: inactive; Vif inh: inactive; Ecoli rRNA inh: inactive

Results for CC(=O)Nc1cccc(NC(=O)CSc2ccc(-c3cccnc3)nn2)c1 ?
PGC1a acetyl inh: inactive; FGF22 binding: inactive; Vif inh: inactive; Ecoli rRNA inh: -26

What do the screens show for `O=S(=O)(NCC[C@H]1CC[C@H](NS(=O)(=O)c2cccc(F)c2)[C@H](CO)O1)c1cccc(F)c1`?
PGC1a acetyl inh: inactive; FGF22 binding: inactive; Ecoli rRNA inh: inactive

How did C[C@@H]1CN([C@@H](C)CO)C(=O)Cc2cc(NC(=O)Nc3ccc(F)cc3)ccc2O[C@H]1CN(C)S(=O)(=O)c1ccccc1 do in these assays?
PGC1a acetyl inh: inactive; PglD DTNB: inactive; Cneo AK release: inactive; FGF22 binding: inactive; Ecoli rRNA inh: inactive

What do the screens show for `COc1cccc(CN2C[C@@H]3N[C@H](C2)C3c2ccc(-c3ccccc3OC)cc2)c1` (some centres not stated)?
PGC1a acetyl inh: inactive; Ecoli rRNA inh: inactive

Results for CCOC(=O)Cc1cnc(NC(=O)CSc2nc(C)cc(C)n2)s1 ?
FGF22 binding: 44; Vif inh: inactive; Ecoli rRNA inh: inactive

How did C/C(=N\NC(=O)c1cc(-c2ccc(C)s2)[nH]n1)c1ccncc1 do in these assays?
PglD DTNB: inactive; Cneo AK release: inactive; FGF22 binding: inactive; Vif inh: inactive; Ecoli rRNA inh: -15

What do the screens show for `COC(=O)c1ccc(CN2CC(=O)N3[C@H](CO)[C@H](c4ccc(-c5ccccc5)cc4)[C@@H]3C2)cc1`?
Ecoli rRNA inh: inactive

Results for Cc1ccc(S(=O)(=O)N[C@H]2CC[C@H](CC(=O)NCc3ccccc3F)O[C@H]2CO)cc1 ?
PGC1a acetyl inh: inactive; PglD DTNB: inactive; Cneo AK release: 100; FGF22 binding: inactive; Ecoli rRNA inh: inactive

How did CC(C)C#Cc1ccc2c(c1)O[C@@H](CN(C)C(=O)c1ccccn1)[C@@H](C)CN([C@@H](C)CO)S2(=O)=O do in these assays?
PGC1a acetyl inh: inactive; PglD DTNB: inactive; Cneo AK release: inactive; FGF22 binding: inactive; Ecoli rRNA inh: inactive

Results for Cc1nn(CC(=O)Nc2nccs2)c(C)c1[N+](=O)[O-] ?
FGF22 binding: inactive; Vif inh: inactive; Ecoli rRNA inh: inactive

How did Cc1ccc(S(=O)(=O)Nc2ccc3c(c2)C(=O)N([C@H](C)CO)C[C@@H](C)[C@@H](CN(C)C(=O)c2ccncc2)OCCCC[C@H](C)O3)cc1 do in these assays?
PGC1a acetyl inh: inactive; PglD DTNB: inactive; Cneo AK release: inactive; FGF22 binding: inactive; Ecoli rRNA inh: inactive

How did COCC(=O)NC[C@H]1N[C@H](CO)[C@@H]1c1ccc(C2=CCCCC2)cc1 do in these assays?
PGC1a acetyl inh: inactive; PglD DTNB: inactive; Cneo AK release: inactive; Ecoli rRNA inh: inactive

How did O=C(C[C@H]1C=C[C@H](NC(=O)C2CCOCC2)[C@H](CO)O1)Nc1nccs1 do in these assays?
Ecoli rRNA inh: inactive

What do the screens show for `CNc1ccc2nnc(C(F)(F)C(F)(F)C(F)(F)F)n2n1`?
PGC1a acetyl inh: inactive; FGF22 binding: 43.1; Vif inh: inactive; Ecoli rRNA inh: inactive

How did CC1CCN(c2cc(C#N)c(C#N)cc2[N+](=O)[O-])CC1 do in these assays?
PGC1a acetyl inh: inactive; PglD DTNB: inactive; Cneo AK release: inactive; Vif inh: 90

How did CC1(C)CC(=O)C2=C(C1)NC1=C(C(=O)c3ccccc31)C2c1cccnc1 (configuration not stated) do in these assays?
FGF22 binding: 44; Vif inh: inactive; Ecoli rRNA inh: inactive

What do the screens show for `Cc1ccc(C(=O)CSc2nnnn2Cc2ccccc2)cc1C`?
PGC1a acetyl inh: inactive; FGF22 binding: inactive; Vif inh: inactive; Ecoli rRNA inh: -28

How did O=C(CSc1nc(NS(=O)(=O)c2ccccc2)cc(=O)[nH]1)Nc1cccc(C(F)(F)F)c1 do in these assays?
PGC1a acetyl inh: inactive; PglD DTNB: inactive; Cneo AK release: inactive; FGF22 binding: inactive; Vif inh: inactive; Ecoli rRNA inh: inactive

What do the screens show for `CCc1ccc(C(=O)CSc2nc(C)cc(=O)[nH]2)cc1`?
FGF22 binding: inactive; Vif inh: inactive; Ecoli rRNA inh: -27

Results for CCS(=O)(=O)N1CCC2(CC1)CN(S(=O)(=O)c1cccc(OC)c1)[C@@H](CO)c1[nH]c3cc(OC)ccc3c12 ?
PGC1a acetyl inh: inactive; FGF22 binding: inactive; Ecoli rRNA inh: inactive

What do the screens show for `C=C(C)Cn1c(=O)c2c(nc3n2CCCN3Cc2ccccc2)n(C)c1=O`?
PGC1a acetyl inh: inactive; PglD DTNB: inactive; Cneo AK release: inactive; FGF22 binding: inactive; Vif inh: inactive; Ecoli rRNA inh: -28

Source: PubChem (Broad Institute)
